Our source for the Ki and Accumulation values is ChEMBL document CHEMBL1129625, “11-substituted (R)-aporphines: synthesis, pharmacology, and modeling of D2A and 5-HT1A receptor interactions” (J Med Chem, 1996).

Assay [1] has as its target T1, 5-hydroxytryptamine receptor 1A (Rattus norvegicus, UniProt P19327).
T1 sequence (P19327 whole entry): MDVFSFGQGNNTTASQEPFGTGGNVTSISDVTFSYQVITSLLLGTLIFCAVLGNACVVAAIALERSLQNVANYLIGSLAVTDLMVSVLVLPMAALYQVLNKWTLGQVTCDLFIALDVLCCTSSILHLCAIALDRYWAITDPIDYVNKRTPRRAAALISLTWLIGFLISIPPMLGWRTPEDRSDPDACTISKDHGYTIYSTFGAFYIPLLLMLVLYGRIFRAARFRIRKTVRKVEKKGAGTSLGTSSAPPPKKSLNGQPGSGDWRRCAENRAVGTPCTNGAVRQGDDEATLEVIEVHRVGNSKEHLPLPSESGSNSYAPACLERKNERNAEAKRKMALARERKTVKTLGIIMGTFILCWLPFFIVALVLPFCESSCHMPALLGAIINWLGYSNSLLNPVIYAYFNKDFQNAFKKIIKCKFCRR
The assay can be described thus: In vitro displacement of [3H]8-OH-DPAT binding to rat hippocampal 5-hydroxytryptamine 1A receptor. It is filed as tissue-based, Hippocampus. A general note: Loss of bound radioactivity is the signal in a displacement assay; it reports binding, not function.

Assay [2] concerns the target T2, D(2) dopamine receptor (Homo sapiens, UniProt P14416). Briefly: Displacement of [3H]raclopride from human Dopamine receptor D2A.
Assay [3] concerns the target T3, D(1A) dopamine receptor (Rattus norvegicus, UniProt P18901). The assay can be described thus: Affinity for dopamine receptor D1 binding measured by competition against [3H]-SCH- 23390 to rat striatal membrane. Set-up: species or system Striatum. A digest of the protocol:
(§1)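 Radioligand displacement analysed with a one-site model. D1 sites come from rat striatum and are labelled with [3H]SCH23390. D2A is the cloned human receptor expressed in Ltk- cells and labelled with [3H]raclopride. Ki is the mean ± standard error of n = 2–3 experiments.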

The subject of assay [4] is Rattus norvegicus. Briefly: In vivo accumulation of DOPA in percent of saline control was determined in limbic forebrain of reserpine pretreated rat at a dose of 2.9 uM/kg. Type of assay: functional. A digest of the protocol: (§2)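 Reserpine 5 mg/kg sc given 18–20 h before. Single test dose given; 30 min later decarboxylase inhibited with NSD1015 (117 mg/kg sc). 5-HTP or DOPA accumulation measured in limbic forebrain, striatum and cortex, expressed as percent of saline controls (mean ± SEM, n = 2–4). Saline-control DOPA levels given in ng/g tissue. One-way ANOVA with Fischer's PLSD, p < 0.05.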

For assay [5], the system named is Rattus norvegicus. The assay can be described thus: In vivo accumulation of 5HTP in percent of saline control was determined in limbic forebrain of reserpine pretreated rat at a dose of 2.9 uM/kg. It is filed as functional. A digest of the protocol: as §2
For assay [6], the system named is Rattus norvegicus. The assay can be described thus: In vivo accumulation of DOPA in percent of saline control was determined in cortex of reserpine pretreated rat at a dose of 2.9 uM/kg. Type of assay: functional. The method in brief: as §2
Assay [7] relates to Rattus norvegicus. The assay can be described thus: In vivo accumulation of 5HTP in percent of saline control was determined in cortex of reserpine pretreated rat at a dose of 2.9 uM/kg. It is filed as functional. A digest of the protocol:
as §2

Assay [8] relates to Rattus norvegicus. The assay can be described thus: In vivo accumulation of DOPA in percent of saline control was determined in striatum of reserpine pretreated rat at a dose of 2.9 uM/kg. It is filed as functional. A digest of the protocol:
as §2

The test system of assay [9] is Rattus norvegicus. Briefly: In vivo accumulation of 5HTP in percent of saline control was determined in striatum of reserpine pretreated rat at a dose of 2.9 uM/kg. It is filed as functional. A digest of the protocol:
as §2

Assay [10] has as its system Rattus norvegicus. The assay can be described thus: In vivo accumulation of DOPA in percent of saline control was determined in cortex of reserpine pretreated rat at dose of 3.2 uM/kg. It is filed as functional. The method in brief:
(§3)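 Rats get reserpine 5 mg/kg sc 18–20 h beforehand. A single dose of test drug is given. NSD1015 (117 mg/kg sc) is injected 30 min after drug to block decarboxylase. 5-HTP or DOPA accumulation is measured in limbic forebrain, striatum and cortex and expressed as percent of saline controls, mean ± SEM, n = 2–4. Statistics use one-way ANOVA with Fisher's PLSD.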

Assay [11] relates to Rattus norvegicus. Briefly: In vivo accumulation of DOPA in percent of saline control was determined in striatum of reserpine pretreated rat at dose of 3.2 uM/kg. It is filed as functional. The method in brief: as §3
In assay [12] the test system is Rattus norvegicus. Briefly: In vivo accumulation of 5HTP in percent of saline control was determined in limbic forebrain of reserpine pretreated rat at dose of 3.2 uM/kg. Type of assay: functional. The method in brief:
as §3

In assay [13] the test system is Rattus norvegicus. The assay can be described thus: In vivo accumulation of DOPA in percent of saline control was determined in limbic forebrain of reserpine pretreated rat at dose of 3.2 uM/kg. Type of assay: functional. A digest of the protocol: as §3
The test system of assay [14] is Rattus norvegicus. The assay can be described thus: In vivo accumulation of 5HTP in percent of saline control was determined in cortex of reserpine pretreated rat at dose of 3.2 uM/kg. It is filed as functional. The method in brief:
as §3

Assay [15] concerns Rattus norvegicus. Briefly: In vivo accumulation of 5HTP in percent of saline control was determined in striatum of reserpine pretreated rat at dose of 3.2 uM/kg. It is filed as functional. A digest of the protocol: as §3
In assay [16] the target is T3, D(1A) dopamine receptor.
Assay [17] addresses T2, D(2) dopamine receptor. The assay can be described thus: Displacement of [3H]-raclopride fromd human Dopamine receptor D2A expressed in LtK- cells. Type of assay: cell-based. The method in brief:
as §1

Assay [18] relates to Rattus norvegicus. Briefly: In vivo accumulation of DOPA in percent of saline control was determined in striatum of reserpine pretreated rat at a dose of 3.7 uM/kg. Type of assay: functional. A digest of the protocol: as §3
For assay [19], the system named is Rattus norvegicus. The assay can be described thus: In vivo accumulation of 5HTP in percent of saline control was determined in striatum of reserpine pretreated rat at a dose of 3.7 uM/kg. Type of assay: functional. The method in brief:
as §3

For assay [20], the system named is Rattus norvegicus. Briefly: In vivo accumulation of DOPA in percent of saline control was determined in cortex of reserpine pretreated rat at a dose of 3.7 uM/kg. Type of assay: functional. The method in brief:
as §3

Assay [21] relates to Rattus norvegicus. The assay can be described thus: In vivo accumulation of 5HTP in percent of saline control was determined in cortex of reserpine pretreated rat at a dose of 3.7 uM/kg. It is filed as functional. The method in brief: as §3
Assay [22] deals with Rattus norvegicus. The assay can be described thus: In vivo accumulation of 5HTP in percent of saline control was determined in limbic forebrain of reserpine pretreated rat at a dose of 3.7 uM/kg. Type of assay: functional. The method in brief: as §3
Assay [23] relates to Rattus norvegicus. Briefly: In vivo accumulation of DOPA in percent of saline control was determined in limbic forebrain of reserpine pretreated rat at a dose of 3.7 uM/kg. Type of assay: functional. A digest of the protocol:
as §3

Bounds are passed on as bounds.

T2 sequence (P14416 whole entry): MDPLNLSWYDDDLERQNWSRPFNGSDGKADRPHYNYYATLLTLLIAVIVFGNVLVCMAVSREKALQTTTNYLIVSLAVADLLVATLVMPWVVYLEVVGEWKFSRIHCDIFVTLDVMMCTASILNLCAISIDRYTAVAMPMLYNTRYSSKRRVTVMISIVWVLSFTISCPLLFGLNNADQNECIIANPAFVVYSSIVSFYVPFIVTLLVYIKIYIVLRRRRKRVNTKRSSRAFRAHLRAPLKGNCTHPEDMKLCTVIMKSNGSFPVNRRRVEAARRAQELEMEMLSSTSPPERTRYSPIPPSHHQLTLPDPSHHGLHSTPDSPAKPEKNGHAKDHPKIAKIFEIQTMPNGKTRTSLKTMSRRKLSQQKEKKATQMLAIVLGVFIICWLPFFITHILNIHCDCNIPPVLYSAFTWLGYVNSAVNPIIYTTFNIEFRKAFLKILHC
T3 sequence (P18901 whole entry): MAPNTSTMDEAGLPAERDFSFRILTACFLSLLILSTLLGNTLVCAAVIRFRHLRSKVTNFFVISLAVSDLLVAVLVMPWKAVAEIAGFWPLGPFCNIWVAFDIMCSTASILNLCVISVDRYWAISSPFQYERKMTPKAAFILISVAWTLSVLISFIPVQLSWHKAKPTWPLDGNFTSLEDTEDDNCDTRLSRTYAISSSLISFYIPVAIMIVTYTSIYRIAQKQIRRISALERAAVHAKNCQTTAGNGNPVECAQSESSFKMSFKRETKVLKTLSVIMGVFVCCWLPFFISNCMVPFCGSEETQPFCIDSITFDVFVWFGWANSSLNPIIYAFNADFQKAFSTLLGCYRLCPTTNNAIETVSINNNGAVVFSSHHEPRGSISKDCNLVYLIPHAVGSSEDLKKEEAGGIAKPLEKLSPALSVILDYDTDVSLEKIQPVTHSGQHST

`C=Cc1cccc2c1-c1cccc3c1[C@@H](C2)N(C)CC3`: the Ki in assay [1] was determined as 6 nM; at D(2) dopamine receptor [2], 177 nM; at D(1A) dopamine receptor [3] it was 720 nM.
`CN1CCc2cccc3c2[C@H]1Cc1cccc(-c2ccccc2)c1-3`: the Ki in [1] was 1.8 nM; at D(2) dopamine receptor [2], 233 nM; at D(1A) dopamine receptor [3], 3630 nM. The Accumulation in the assay with Rattus norvegicus [4] is listed as 95; with Rattus norvegicus [5] it was 95; in the assay with Rattus norvegicus [6], 107; with Rattus norvegicus [7] it was 133; in the assay with Rattus norvegicus [8] it was 93; with Rattus norvegicus [9], 106.
As for `CCCN1CCc2cccc3c2[C@H]1Cc1cccc(O)c1-3`, the Accumulation with Rattus norvegicus [10] was determined as 106; in the assay with Rattus norvegicus [11] it was 29; in the assay on Rattus norvegicus [12] it was 122; in the assay with Rattus norvegicus [13] it was 66; in the assay with Rattus norvegicus [14], 87; in the assay with Rattus norvegicus [15] it was 97.
As for `Cc1cccc2c1-c1cccc3c1[C@@H](C2)N(C)CC3`, the inhibition constant (Ki) in assay [1] came to 14.4 nM; on D(2) dopamine receptor [2], 201 nM; at D(1A) dopamine receptor [16] it was 700 nM.
On to `CN1CCc2cccc3c2[C@H]1Cc1cccc(C(N)=O)c1-3`, for which the inhibitory constant (Ki) in assay [1] was 198 nM; at D(1A) dopamine receptor [16], over 4000 nM; at D(2) dopamine receptor [17], over 10000 nM.
`Oc1cccc2c1-c1cccc3c1[C@@H](C2)NCC3`: the Ki in assay [1] is 5.7 nM; at D(1A) dopamine receptor [16], 1100 nM; at D(2) dopamine receptor [17], over 1000 nM. For the same compound, the Accumulation in the assay on Rattus norvegicus [18] turned out to be 71; with Rattus norvegicus [19] it was 89; in the assay on Rattus norvegicus [20] it was 96; in the assay on Rattus norvegicus [21], 122; in the assay with Rattus norvegicus [22] it was 108; in the assay on Rattus norvegicus [23] it was 78.
On to `COc1ccccc1-c1cccc2c1-c1cccc3c1[C@@H](C2)N(C)CC3`, for which the figures for the Ki (in assay [1]; on D(1A) dopamine receptor [16]; at D(2) dopamine receptor [17]) were 26.9 nM, over 3000 nM and 1330 nM, respectively.
For the compound `CC(=O)c1cccc2c1-c1cccc3c1[C@@H](C2)N(C)CC3`, the Ki in assay [1] worked out at 57.1 nM; at D(2) dopamine receptor [17] it was 311 nM; at D(1A) dopamine receptor [3] it was 4690 nM.
Turning to `CC(C)N1CCc2cccc3c2[C@H]1Cc1cccc(O)c1-3`, the Ki in assay [1] is 437 nM; on D(1A) dopamine receptor [16] it was over 10000 nM; on D(2) dopamine receptor [17], 1010 nM.
Regarding `CN1CCc2cccc3c2[C@H]1Cc1cccc(OS(=O)(=O)C(F)(F)F)c1-3`, the Ki in assay [1] was 7.7 nM; on D(2) dopamine receptor [2] it was 195 nM; on D(1A) dopamine receptor [16] it was 386 nM.

The term Ki denotes a measure of affinity in units of concentration, obtained from inhibition or displacement. A lower Ki goes with higher affinity.
